Test results taken from ChEMBL document CHEMBL4007453, “Identification of Non-Nucleoside Inhibitors of the Respiratory Syncytial Virus Polymerase Complex” (J Med Chem, 2017).
Converted amounts (≈) assume the structure as drawn.

Assays:
[1] = Selectivity index, ratio of CC50 for human BEAS2B cells to EC50 for inhibition of recombinant mkate-tagged-Respiratory syncytial virus-A2-L19F RNA-dependent RNA polymerase complex D489E mutant in human BEAS2B cells infected with Respiratory syncytial virus-A2-L19F; format: toxicity, cell-based; conditions: read-out: Ratio CC50/EC50
Summary of the method: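 SI is CC50/EC50 in BEAS-2B cells. EC50 came from reporter RSV dose-response, 3-fold dilutions, top 10 µM. […] Both values from four-parameter variable-slope regression.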

BEAS-2B = assay: Cytotoxicity against human BEAS2B cells after 48 hrs by PrestoBlue staining based fluorescence assay; format: cell-based
Summary of the method: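 Uninfected BEAS-2B cells were exposed to compound for 48 h at 37°C. PrestoBlue was added and incubated 90 min at 37°C, then fluorescence was read (ex 560 nm, em 590 nm). Cytotoxic was defined as metabolic activity <70% of vehicle control. Highest concentration assessed for cytotoxicity was 90 µM, and CC50 came from four-parameter variable slope regression.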

[2] = Inhibition of recombinant Respiratory syncytial virus-A2-L19F RNA-dependent RNA polymerase complex D489E mutant transfected with firefly luciferase gene at SMASh domain in human BEAS2B cells infected with Respiratory syncytial virus-A2-L19F assessed as reduction in viral replication measured after […] by bioluminescence assay; format: cell-based; conditions: human respiratory syncytial virus, A2-L19F, BEAS-2B
Summary of the method: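 BEAS-2B cells (1.5×10^4/well) received 3-fold serial compound dilutions prepared in three repeats (top concentration 10 µM) and were infected with firefly-luciferase/SMASh reporter RSV-A2-L19F D489E (MOI 0.1). Luminescence was converted to % inhibition against four-replicate positive and negative controls per plate. EC50 came from four-parameter variable-slope regression.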

[3] = Inhibition of recombinant mkate-tagged-Respiratory syncytial virus-A2-L19F RNA-dependent RNA polymerase D489E mutant in human BEAS2B cells infected with Respiratory syncytial virus-A2-L19F assessed as reduction in progeny release measured after 48 hrs postinfection by fluorescence assay based progeny virus yield-based dose-response assay; format: cell-based; conditions: BEAS-2B
Summary of the method: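 Cells in 12-well format infected with mKate-expressing recRSV-A2-L19F (MOI 0.05 particles/cell) in the presence of serial compound dilutions at 37°C. Cell-associated progeny harvested 48 h post-infection and released by one freeze/thaw cycle. Titres determined by TCID50 titration. Two repeats; EC50 derived by regression.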

[4] = test system: Respiratory syncytial virus; assay: Inhibition of Respiratory syncytial virus-A2-L19F RNA-dependent RNA polymerase complex D489E mutant in human BEAS2B cells infected with Respiratory syncytial virus-A2-L19F by firefly luciferase reporter-based RSV minigenome assay; format: cell-based
[5] = Aqueous solubility of the compound in citrate buffer at pH 5 after 90 mins by laser nephelometric method; format: physicochemical
Summary of the method: (§1)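 Stocks of 30 mg/mL in DMSO were serially diluted in DMSO, then into buffer to final 300 down to 1.5 µg/mL at 1% final DMSO. Diluent was PBS for pH 7.4 and citrate buffer for pH 3 and 5. Plates stood 90 min at ambient temperature. Forward-scatter laser nephelometry gave the concentration at which precipitation began.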

[6] = Aqueous solubility of the compound in phosphate buffered saline at pH 7.4 after 90 mins by laser nephelometric method; format: physicochemical; summary of the method: as §1
[7] = Aqueous solubility of the compound in citrate buffer at pH 3 after 90 mins by laser nephelometric method; format: physicochemical; summary of the method: as §1
Liver [8] = assay: Drug level in mouse liver microsomes treated with at 1 uM GRP-74915 by LC-MS analysis; format: ADME, microsome
[9] = Retention time of the compound at 80 uM by LC-MS analysis
Liver [10] = assay: Drug metabolism in mouse liver microsomes assessed as metabolite M3 formation at 80 uM after 2 hrs by LC-MS analysis; format: ADME, microsome
Summary of the method: (§2)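 Metabolite identification used 80 µM test article incubated in triplicate with mouse liver microsomes (0.5 mg total protein) plus Phase I oxidation and Phase II glucuronidation cofactors, at 37°C with shaking at 150 rpm. Aliquots were taken at 0, 15, 30, 60 and 120 min and mixed with organic internal standard solution.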

Liver [11] = assay: Drug metabolism in mouse liver microsomes assessed as metabolite M4 formation at 80 uM after 2 hrs by LC-MS analysis; format: ADME, microsome; summary of the method: as §2
Liver [12] = assay: Stability in mouse liver microsomes at 1 uM in absence of NADPH after 2 hrs by LC-MS analysis; format: ADME, microsome
Summary of the method: (§3)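 Test article at 1 µM final was incubated in triplicate at 37°C with shaking (150 rpm) with mouse or human liver S9 or microsomes (0.5 mg total protein), with Phase I oxidation and Phase II glucuronidation cofactors. Cofactor-free and microsome-free controls were run, sampled only at 0 and 120 min. Other sampling was at 0, 15, 30, 60 and 120 min into organic internal standard solution.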

Liver [13] = assay: Half life in human liver microsomes at 1 uM by LC-MS analysis; format: ADME, microsome; summary of the method: as §3
Liver [14] = assay: Drug metabolism in mouse liver microsomes assessed as metabolite M2 formation at 80 uM after 2 hrs by LC-MS analysis; format: ADME, microsome; summary of the method: as §2
Liver [15] = assay: Half life in mouse liver microsomes at 1 uM in presence of NADPH by LC-MS analysis; format: ADME, microsome; summary of the method: as §3
Liver [16] = assay: Drug metabolism in mouse liver microsomes assessed as metabolite M1 formation at 80 uM after 2 hrs by LC-MS analysis; format: ADME, microsome; summary of the method: as §2
Liver [17] = assay: Half life in mouse liver S9 fraction at 1 uM by LC-MS analysis; format: ADME, tissue-based; conditions: s9, 1 µM; summary of the method: as §3

Row | Structure (SMILES) | selectivity ratio [1] | CC50 (BEAS-2B) [µM] | EC50 [2] [µM] | further results
1 | Cc1ccoc1C(=O)N1CCCn2cc(C(=O)Nc3ccccc3)cc2C1 | > 28 | > 90 | 3.19 | –
2 | Cc1ccoc1C(=O)N1CCCn2nc(NS(=O)(=O)c3ccccc3)cc2C1 | – | – | > 10 | –
3 | Cc1ccoc1C(=O)N1CCCn2nc(C(=O)Nc3cncnc3)cc2C1 | – | – | > 10 | –
4 | O=C(Nc1ccccc1)c1cc2n(n1)CCCN(C(=O)c1occc1-c1ccccc1)C2 | – | – | > 10 | –
5 | Cc1ccoc1C(=O)N1CCCn2nc(NC(=O)c3ccccc3)cc2C1 | – | – | > 10 | –
6 | Cc1cc[nH]c1C(=O)N1CCCn2nc(C(=O)Nc3ccccc3)cc2C1 | – | – | > 10 | –
7 | O=C(Nc1ccccc1)c1cc2n(n1)CCCN(C(=O)c1occ3c1CCC3)C2 | – | 10 | 10 | –
8 | Cc1ccn(C)c1C(=O)N1CCCn2nc(C(=O)Nc3ccccc3)cc2C1 | – | – | > 10 | –
9 | Cc1ccoc1C(=O)N1CCCn2nc(C(=O)Nc3ccc(F)cc3)cc2C1 | 273 | 90 | 0.33 | –
10 | Cc1nc2ccccn2c1CN(C)C(=O)c1cc(COc2ccc(F)cc2F)on1 | – | – | – | EC50 [3]: 0.05 µM; inhibition [4]: Dose-dependent effect
11 | Cc1ccoc1C(=O)N1CCCn2nc(C(=O)Nc3ccc(F)cc3F)cc2C1 | 83 | 5 | 0.06 | –
12 | CCc1ccoc1C(=O)N1CCCn2nc(C(=O)Nc3ccccc3)cc2C1 | 14 | 10 | 0.73 | –
13 | Cc1ccoc1C(=O)N1CCCn2nc(C(=O)Nc3ccncn3)cc2C1 | 11 | 16.6 | 1.53 | –
14 | Cc1ccoc1C(=O)N1CCCn2nc(C(=O)N(C)c3ccccc3)cc2C1 | > 9 | > 90 | 10 | solubility kinetic at 1.5 h [5]: 25 µg/mL (≈ 66.1 µM); solubility kinetic at 1.5 h [6]: 58 µg/mL (≈ 153 µM); solubility kinetic at 1.5 h [7]: 20 µg/mL (≈ 52.8 µM)
15 | Cc1ccoc1C(=O)N1CCCn2nc(CNc3ccccc3)cc2C1 | 20 | 10 | 0.5 | –
16 | Cc1cc(C(=O)N2CCCn3nc(C(=O)Nc4ccccc4)cc3C2)oc1C | – | – | > 10 | –
17 | O=C(Nc1ccccc1)c1cc2n(n1)CCCN(C(=O)c1occc1C(F)(F)F)C2 | 6 | 30 | 5.4 | –
18 | Cc1coc(C(=O)N2CCCn3nc(C(=O)Nc4ccccc4)cc3C2)c1C | 13 | 30 | 2.25 | –
19 | Cc1ccoc1C(=O)N1CCCn2nc(S(=O)(=O)Nc3ccccc3)cc2C1 | – | – | > 10 | –
20 | O=C(Nc1ccccc1)c1cc2n(n1)CCCN(C(=O)c1ccncn1)C2 | – | – | > 10 | –
21 | COc1ccc(NC(=O)c2cc3n(n2)CCCN(C(=O)c2occc2C)C3)cc1 | 281 | 90 | 0.32 | –
22 | Cn1c(=O)n(C)c2cc(Cn3cnc(-c4ccccc4)c3C3CC3)ccc21 | – | – | – | EC50 [3]: 0.17 µM; inhibition [4]: Dose-dependent effect

Row | Structure (SMILES) | selectivity ratio [1] | CC50 (BEAS-2B) [µM] | EC50 [2] [µM] | further results
23 | Cc1ccoc1C(=O)N1CCCn2nc(C(=O)Nc3cccc(F)c3)cc2C1 | 143 | 30 | 0.21 | –
24 | Cc1ccoc1C(=O)N1CCCn2nc(C(=O)NCc3ccccc3)cc2C1 | 42 | 50 | 1.2 | –
25 | O=C(Nc1ccccc1)c1cc2n(n1)CCCN(C(=O)c1occc1Cl)C2 | 39 | 30 | 0.76 | –
26 | COc1ccccc1NC(=O)c1cc2n(n1)CCCN(C(=O)c1occc1C)C2 | 11 | 3.3 | 0.31 | solubility kinetic at 1.5 h [5]: 43 µg/mL (≈ 109 µM); solubility kinetic at 1.5 h [6]: 28 µg/mL (≈ 71 µM); solubility kinetic at 1.5 h [7]: 48 µg/mL (≈ 122 µM)
27 | Cc1ccccc1NC(=O)c1cc2n(n1)CCCN(C(=O)c1occc1C)C2 | 8 | 1.1 | 0.14 | –
28 | O=C(Nc1ccccc1F)c1cc2n(n1)CCCN(C(=O)c1ccco1)C2 | 12 | 3.7 | 0.32 | –
29 | Cc1ccc(C(=O)N2CCCn3nc(C(=O)Nc4ccccc4)cc3C2)o1 | – | – | > 10 | –
30 | Cc1coc(C(=O)N2CCCn3nc(C(=O)Nc4ccccc4)cc3C2)c1 | – | – | > 10 | –
31 | Cc1ccsc1C(=O)N1CCCn2nc(C(=O)Nc3ccccc3)cc2C1 | – | – | > 10 | –
32 | Cc1ccoc1CN1CCCn2nc(C(=O)Nc3ccccc3)cc2C1 | – | – | > 10 | –
33 | COc1cc(N2CCCC(CO)(Cc3cccc(Cl)c3)C2)ncn1 (stereo not drawn) | – | – | – | EC50 [3]: 0.13 µM; inhibition [4]: Dose-dependent effect
34 | Cc1cccc(NC(=O)c2cc3n(n2)CCCN(C(=O)c2occc2C)C3)c1 | 12 | 3.3 | 0.28 | –
35 | Cc1cc(C)c(C(=O)N2CCCn3nc(C(=O)Nc4ccccc4)cc3C2)o1 | – | 2.6 | 0.96 | –
36 | Cc1ccoc1C(=O)N1CCCn2nc(C(=O)O)cc2C1 | – | – | – | Drug metabolism (Liver [8]): Metabolite_Detected
37 | O=C(Nc1ccccc1)c1cc2n(n1)CCCN(S(=O)(=O)c1ccco1)C2 | – | – | > 10 | –
38 | O=C(Nc1ccccc1)c1cc2n(n1)CCCN(C(=O)c1ccco1)C2 | – | – | 7.1 | –
39 | CC(C)c1cc(C(=O)NCc2noc(-c3cccs3)n2)n(C)n1 | – | – | – | EC50 [3]: 0.03 µM; inhibition [4]: Dose-dependent effect
40 | Cc1ccoc1C(=O)N1CCn2nc(C(=O)Nc3ccccc3)cc2C1 | – | – | > 10 | –
41 | Cc1c(C(=O)N2CCCn3nc(C(=O)Nc4ccccc4)cc3C2)oc2ccccc12 | – | – | 10 | –
42 | Cc1ccc(NC(=O)c2cc3n(n2)CCCN(C(=O)c2occc2C)C3)cc1 | 73 | 30 | 0.41 | –
43 | Cc1ccoc1C(=O)N1CCCn2nc(C(=O)Cc3ccccc3)cc2C1 | 79 | 5.5 | 0.07 | Retention time [9]: 12.9 min; Drug metabolism (Liver [10]): Metabolite_Detected; Drug metabolism (Liver [11]): Metabolite_Detected; Stability (Liver [12]): Stable; t1/2 (Liver [13]): 42 min; Drug metabolism (Liver [14]): Metabolite_Detected; t1/2 (Liver [15]): 20 min; solubility kinetic at 1.5 h [5]: 18 µg/mL (≈ 49.5 µM); Drug metabolism (Liver [16]): Metabolite_Detected; t1/2 (Liver [17]): 20 min; solubility kinetic at 1.5 h [6]: 18 µg/mL (≈ 49.5 µM); solubility kinetic at 1.5 h [7]: < 15 µg/mL
44 | COc1cccc(NC(=O)c2cc3n(n2)CCCN(C(=O)c2occc2C)C3)c1 | 56 | 30 | 0.54 | –
